Assay results reported in ChEMBL document CHEMBL1649147, “Antistaphylococcal activity of dihydrophthalazine antifolates, a family of novel antibacterial drugs” (2009).
≈ marks a conversion by molar mass, not a printed value.

Legend:
[1] = system: Staphylococcus epidermidis; assay: Antibacterial activity against methicillin-susceptible coagulase-negative Staphylococcus epidermidis 057 by broth macrodilution method; assay type: functional
Staphylococcus aureus [2] = assay: Antibacterial activity against Staphylococcus aureus 145 assessed as change in MIC by agar dilution method after serial passages in the absence of antibiotic relative to control; assay type: functional
Method in brief: (§1)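 After drug-selective serial passage, selected clones were passaged 10 times in antibiotic-free MHB. MICs were then redetermined, and the change is expressed as log2 dilution steps.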

[3] = system: Staphylococcus epidermidis; assay: Antibacterial activity against coagulase-negative Staphylococcus epidermidis 057 after 10 passages in MBH without antibiotic by agar dilution method; assay type: functional; method in brief: as §1
Staphylococcus aureus [4] = assay: Antibacterial activity against Staphylococcus aureus 145 assessed as change in MIC by agar dilution method after serial passages in presence of antibiotic relative to control; assay type: functional
Method in brief: (§2)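 Serial passage under drug. Inoculum was ~1 × 10^6 CFU/ml from overnight MHA growth, in 1 ml MHB at 35°C for 24 h. Drug ranged from 4 log2 steps above to 3 log2 steps below the MIC. […] MIC change is given as log2 steps.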

[5] = system: Staphylococcus epidermidis; assay: Antibacterial activity against coagulase-negative Staphylococcus epidermidis 345 assessed as change in MIC by agar dilution method after serial passages in the absence of antibiotic relative to control; assay type: functional; method in brief: as §1
[6] = system: Staphylococcus epidermidis; assay: Antibacterial activity against coagulase-negative Staphylococcus epidermidis 345 by agar dilution method; assay type: functional
Method in brief: (§3)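 MICs by agar dilution on Mueller-Hinton agar following CLSI guidelines. S. aureus ATCC 29213 and E. faecalis ATCC 29212 were run as quality controls with each set, and test-strain MICs were kept only if control MICs fell within acceptable ranges.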

[7] = system: Staphylococcus epidermidis; assay: Antibacterial activity against coagulase-negative Staphylococcus epidermidis 051 assessed as change in MIC by agar dilution method after serial passages in presence of antibiotic relative to control; assay type: functional; method in brief: as §2
Staphylococcus aureus [8] = assay: Antibacterial activity against Staphylococcus aureus 145
[9] = system: Staphylococcus epidermidis; assay: Antibacterial activity against methicillin-resistant, Linezolid non-susceptible coagulase-negative Staphylococcus epidermidis 345 by agar dilution method; assay type: functional
Staphylococcus aureus [10] = assay: Antibacterial activity against vancomycin-resistant Staphylococcus aureus VRS1 assessed as change in MIC by agar dilution method after serial passages in presence of antibiotic relative to control; assay type: functional
Method in brief: (§4)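 Daily serial passage for up to 50 days at 35°C for 24 h in 1 ml MHB. […] Each transfer used 10 µl from the tube nearest the MIC (1–2 dilutions below) with the same turbidity as the drug-free control. […] MICs were measured by agar dilution, with changes given as log2 steps.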

[11] = system: Staphylococcus epidermidis; assay: Antibacterial activity against methicillin-susceptible coagulase-negative Staphylococcus epidermidis 051 by broth macrodilution method; assay type: functional
[12] = system: Staphylococcus epidermidis; assay: Antibacterial activity against coagulase-negative Staphylococcus epidermidis 051 assessed as change in MIC by agar dilution method after serial passages in the absence of antibiotic relative to control; assay type: functional; method in brief: as §1
[13] = system: coagulase-negative staphylococci; assay: Antibacterial activity against Tmp-resistant coagulase-negative staphylococci by agar dilution method
[14] = system: Staphylococcus epidermidis; assay: Antibacterial activity against methicillin-resistant coagulase-negative Staphylococcus epidermidis 225 by broth macrodilution method; assay type: functional
[15] = system: Staphylococcus epidermidis; assay: Antibacterial activity against coagulase-negative Staphylococcus epidermidis 345 after 10 passages in MBH without antibiotic by agar dilution method; assay type: functional; method in brief: as §1
[16] = system: Staphylococcus epidermidis; assay: Antibacterial activity against coagulase-negative Staphylococcus epidermidis 051 after 10 passages in MBH without antibiotic by agar dilution method; assay type: functional; method in brief: as §1
[17] = system: coagulase-negative staphylococci; assay: Antibacterial activity against Tmp-susceptible coagulase-negative staphylococci by agar dilution method
Staphylococcus aureus [18] = assay: Antibacterial activity against Staphylococcus aureus ATCC 29213 assessed as change in MIC by agar odilution method after serial passages in presence of antibiotic relative to control; assay type: functional, ATCC29213; method in brief: as §2
[19] = system: Staphylococcus epidermidis; assay: Antibacterial activity against coagulase-negative Staphylococcus epidermidis 225 after 10 passages in MBH without antibiotic by agar dilution method; assay type: functional; method in brief: as §1
Staphylococcus aureus [20] = assay: Antibacterial activity against methicillin-resistant Staphylococcus aureus by agar dilution method; assay type: functional
Method in brief: (§5)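 Agar dilution on Mueller-Hinton agar per CLSI guidelines. S. aureus ATCC 29213 and E. faecalis ATCC 29212 were run with each set, and test MICs were accepted only when the control strains fell within acceptable ranges.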

Staphylococcus aureus [21] = assay: Antibacterial activity against methicillin-susceptible, vancomycin-intermediate Staphylococcus aureus 505 by broth macrodilution method; assay type: functional
[22] = system: coagulase-negative staphylococci; assay: Antibacterial activity against methicillin-resistant coagulase-negative staphylococci by agar dilution method
[23] = system: Staphylococcus epidermidis; assay: Antibacterial activity against coagulase-negative Staphylococcus epidermidis 197 assessed as change in MIC by agar dilution method after serial passages in presence of antibiotic relative to control; assay type: functional; method in brief: as §2
Staphylococcus aureus [24] = assay: Antibacterial activity against methicillin-susceptible Staphylococcus aureus ATCC 29213 after 50 passages by agar dilution method; assay type: functional; settings: ATCC29213; method in brief: as §4
Staphylococcus aureus [25] = assay: Antibacterial activity against methicillin-susceptible Staphylococcus aureus by agar dilution method; assay type: functional; method in brief: as §5
Staphylococcus aureus [26] = assay: Antibacterial activity against vancomycin-resistant Staphylococcus aureus VRS1 by broth macrodilution method; assay type: functional
Method in brief: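 Michigan VRSA strain, one of 12 staphylococci later used in time-kill studies. MIC was determined by broth macrodilution and reported in μg/ml.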

[27] = system: Staphylococcus epidermidis; assay: Antibacterial activity against coagulase-negative Staphylococcus epidermidis 057 assessed as change in MIC by agar dilution method after serial passages in the absence of antibiotic relative to control; assay type: functional; method in brief: as §1
[28] = system: Staphylococcus epidermidis; assay: Antibacterial activity against coagulase-negative Staphylococcus epidermidis 057 by agar dilution method; assay type: functional
Method in brief: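 Agar dilution MIC determined on Mueller-Hinton agar following CLSI guidelines. S. aureus ATCC 29213 and Enterococcus faecalis ATCC 29212 were run as quality controls with each set, and test MICs were accepted only when the control MICs fell within acceptable ranges. Test organism was a coagulase-negative S. epidermidis strain.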

Staphylococcus aureus [29] = assay: Antibacterial activity against Staphylococcus aureus ATCC 43300 assessed as change in MIC by agar dilution method after serial passages in presence of antibiotic relative to control; assay type: functional; method in brief: as §2
Staphylococcus aureus [30] = assay: Antibacterial activity against methicillin-susceptible Staphylococcus aureus ATCC 29213 by broth macrodilution method; assay type: functional; settings: ATCC29213
[31] = system: Staphylococcus epidermidis; assay: Antibacterial activity against coagulase-negative Staphylococcus epidermidis 057 assessed as change in MIC by agar dilution method after serial passages in presence of antibiotic relative to control; assay type: functional; method in brief: as §2
[32] = system: Staphylococcus epidermidis; assay: Antibacterial activity against coagulase-negative Staphylococcus epidermidis 225 assessed as change in MIC by agar dilution method after serial passages in the absence of antibiotic relative to control; assay type: functional; method in brief: as §1
Staphylococcus aureus [33] = assay: Antibacterial activity against methicillin-resistant Staphylococcus aureus ATCC 43300 by broth macrodilution method; assay type: functional; settings: ATCC43300
Staphylococcus aureus [34] = assay: Antibacterial activity against methicillin-resistant and vancomycin-resistant Staphylococcus aureus VRS1 by agar dilution method; assay type: functional; method in brief: as §5
Staphylococcus aureus [35] = assay: Antibacterial activity against methicillin-resistant Staphylococcus aureus 507 by broth macrodilution method; assay type: functional
[36] = system: Staphylococcus epidermidis; assay: Antibacterial activity against methicillin-resistant, vancomycin-intermediate coagulase-negative Staphylococcus epidermidis 225 by agar dilution method; assay type: functional; method in brief: as §5
Staphylococcus aureus [37] = assay: Antibacterial activity against Tmp-susceptible coagulase-negative Staphylococcus aureus by agar dilution method; assay type: functional; method in brief: as §3

COc1cc(Cc2cnc(N)nc2N)cc(/C=C/C(=O)N2N=Cc3ccccc3C2c2cnc(N3CCOCC3)nc2)c1OC (configuration not stated) was tested, and the MIC [1] was 4 µg/mL (≈ 6.58 µM), the “fold change (FC)” value (Staphylococcus aureus [2]) was 0 and the MIC [3] was 128 µg/mL (≈ 211 µM). The “fold change (FC)” value (Staphylococcus aureus [4]) was 9, the “fold change (FC)” value [5] was -1 and the MIC [6] was 0.06 µg/mL (≈ 0.0987 µM). The “fold change (FC)” value [7] was 7, the MIC (Staphylococcus aureus [8]) was 0.25 µg/mL (≈ 0.411 µM) and the MIC [9] was 0.06 µg/mL (≈ 0.0987 µM). The “fold change (FC)” value (Staphylococcus aureus [10]) was 8, the MIC [11] was 0.25 µg/mL (≈ 0.411 µM) and the “fold change (FC)” value [12] was -6. The MIC50 [13] was 0.125 µg/mL (≈ 0.206 µM), the MIC90 [13] was 1 µg/mL (≈ 1.65 µM) and the MIC [14] was 0.25 µg/mL (≈ 0.411 µM). The MIC [15] was 2 µg/mL (≈ 3.29 µM), the MIC [16] was 1 µg/mL (≈ 1.65 µM) and the MIC50 [17] was 0.03 µg/mL (≈ 0.0494 µM). For the same compound, the MIC90 [17] was 0.06 µg/mL (≈ 0.0987 µM), the “fold change (FC)” value (Staphylococcus aureus [18]) was 4 and the MIC [19] was 2 µg/mL (≈ 3.29 µM). For the same compound, the MIC50 (Staphylococcus aureus [20]) was 0.03 µg/mL (≈ 0.0494 µM), the MIC90 (Staphylococcus aureus [20]) was 0.25 µg/mL (≈ 0.411 µM) and the MIC (Staphylococcus aureus [21]) was 0.03 µg/mL (≈ 0.0494 µM). The MIC50 [22] was 0.06 µg/mL (≈ 0.0987 µM), the MIC90 [22] was 0.5 µg/mL (≈ 0.823 µM) and the “fold change (FC)” value [23] was 4. For the same compound, the MIC (Staphylococcus aureus [24]) was 1 µg/mL (≈ 1.65 µM), the MIC50 (Staphylococcus aureus [25]) was 0.03 µg/mL (≈ 0.0494 µM) and the MIC90 (Staphylococcus aureus [25]) was 0.25 µg/mL (≈ 0.411 µM). The MIC (Staphylococcus aureus [26]) was 1 µg/mL (≈ 1.65 µM), the “fold change (FC)” value [27] was -1 and the MIC [28] was 8 µg/mL (≈ 13.2 µM). For the same compound, the “fold change (FC)” value (Staphylococcus aureus [29]) was 5, the MIC (Staphylococcus aureus [30]) was 0.06 µg/mL (≈ 0.0987 µM) and the “fold change (FC)” value [31] was 5. For the same compound, the “fold change (FC)” value [32] was -7, the MIC (Staphylococcus aureus [33]) was 0.03 µg/mL (≈ 0.0494 µM) and the MIC (Staphylococcus aureus [34]) was 1 µg/mL (≈ 1.65 µM). The MIC (Staphylococcus aureus [35]) was 0.25 µg/mL (≈ 0.411 µM), the MIC [36] was 0.25 µg/mL (≈ 0.411 µM) and the MIC (Staphylococcus aureus [37]) was at most 8 ng/mL.
